Active and inactive are the calls of the source. The rule behind the calls is not given here. Starred links: 1 amine or outer side, 2 acyl side, 3 side chain; linkers in the order of their positions; H or OH if unused. Positions of bridges follow the written chain, without caps; N, C: chain ends. Non-standard residues stand in square brackets, D forms with d. Residues, ends and D or L forms follow the SMILES beside them. *: point of attachment. hTyr(3S-OH,4S-OH,3'-OSO3H) = N[C@H](C(=O)O)[C@H](O)[C@@H](O)c1ccc(O)c(OS(=O)(=O)O)c1; Orn(4R-OH,5R-OH) = O=C([C@H](C[C@@H](O)[C@@H](O)N[*:3])N[*:1])[*:2]; Pro(3S-OH,4S-Me) = C[C@H]1CN[C@H](C(=O)O)[C@H]1O; X1 = CCCCCOc1ccc(-c2cc(-c3ccc(C(=O)*)cc3)no2)cc1; Gln(3R-OH) = NC(=O)C[C@@H](O)[C@H](N)C(=O)O; Hyp = O=C(O)[C@@H]1C[C@@H](O)CN1
Experiments:
[1] = test system: Aspergillus fumigatus; assay: Antifungal activity against Aspergillus fumigatus 293 by broth-microdilution; type: functional; details: read-out: MEC
In short: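 Broth microdilution following CLSI (NCCLS) approved standard M38-A. Amphotericin B read as MIC; micafungin read as minimum effective concentration.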

[2] = test system: Aspergillus fumigatus; assay: Antifungal activity against Aspergillus fumigatus 293 by Etest; type: functional
In short: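 Susceptibility of A. fumigatus 293 by Etest. Amphotericin B read as MIC; micafungin read as minimum effective concentration.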

[3] = test system: Aspergillus fumigatus; assay: Antifungal activity against Aspergillus fumigatus 293 infected in neutropenic BALB/c mouse assessed as mouse survival at 5 mg/kg, ip administered as single dose 24 hrs prior to infection measured after 7 days relative to untreated control; type: functional; details: route intraperitoneal
In short: (§1)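 Female BALB/c mice, 8 weeks old, 18-22 g. Neutropenia by cyclophosphamide 150 mg/kg i.p. on days −4, −1 and +3, plus cortisone acetate 250 mg/kg i.p. on day −1. Under isoflurane, 2.5 × 10^6 conidia given intranasally. Drug diluted in D5W, given once i.p. 24 h pre-infection; D5W controls; n = 20/group. Morbidity monitored 7 days; log-rank test.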

[4] = test system: Aspergillus fumigatus; assay: Antifungal activity against Aspergillus fumigatus 293 infected in neutropenic BALB/c mouse lung assessed as log reduction in fungal burden at 20 mg/kg, ip administered as single dose 24 hrs before infection; type: functional; details: route intraperitoneal
In short: (§2)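 Same neutropenic BALB/c intranasal-challenge model; single i.p. dose in D5W given 24 h pre-infection; D5W controls. Lungs from 10-20 mice/group taken at day +7, or earlier at moribund euthanasia. A. fumigatus DNA quantified by real-time PCR as conidial equivalents; reduction expressed as log10 of median versus control.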

[5] = test system: Aspergillus fumigatus; assay: Antifungal activity against Aspergillus fumigatus 293 infected in neutropenic BALB/c mouse lung assessed as swollen dysmorphic hyphal clusters at 10 mg/kg, ip administered as single dose 24 hrs before infection by light microscopy; type: functional, organism-based; parameters: dose 10 mg/kg
In short: (§3)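 Repeat experiments in the neutropenic intranasal-challenge model, five mice per dose, single i.p. dose 24 h pre-infection. Day +7 lungs fixed in 10% formaldehyde and stained with Grocott methenamine silver. Hyphal morphology and density assessed by light microscopy at ×100 and ×400.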

[6] = test system: Aspergillus fumigatus; assay: Antifungal activity against Aspergillus fumigatus 293 infected in neutropenic BALB/c mouse lung assessed as log reduction in fungal burden at 10 mg/kg, ip administered as single dose 24 hrs before infection; type: functional; details: route intraperitoneal; in short: as §2
[7] = test system: Aspergillus fumigatus; assay: Antifungal activity against Aspergillus fumigatus 293 infected in neutropenic BALB/c mouse lung assessed as swollen dysmorphic hyphal clusters at 20 mg/kg, ip administered as single dose 24 hrs before infection by light microscopy; type: functional, organism-based; parameters: dose 20 mg/kg; in short: as §3
[8] = test system: Aspergillus fumigatus; assay: Antifungal activity against Aspergillus fumigatus 293 infected in neutropenic BALB/c mouse lung assessed as log reduction in fungal burden at 5 mg/kg, ip administered as single dose 24 hrs before infection; type: functional; details: route intraperitoneal; in short: as §2
[9] = test system: Aspergillus fumigatus; assay: Antifungal activity against Aspergillus fumigatus 293 infected in neutropenic BALB/c mouse assessed as mouse survival at 20 mg/kg, ip administered as single dose 24 hrs before infection measured after 7 days relative to untreated control; type: functional; details: route intraperitoneal; in short: as §1

| SMILES | minimal effective concentration [1] | MEC [2] | Activity [3] | FC [4] | Activity [5] | FC [6] | Activity [7] | FC [8] | Activity [9] |
| --- | --- | --- | --- | --- | --- | --- | --- | --- | --- |
| C[C@@H]1[C@H](O)[C@@H](C)/C=C/C=C/C=C/C=C/C=C/C=C/C=C/[C@H](O[C@@H]2O[C@H](C)[C@@H](O)[C@H](N)[C@@H]2O)C[C@@H]2O[C@](O)(C[C@@H](O)C[C@@H](O)[C@H](O)CC[C@@H](O)C[C@@H](O)CC(=O)O[C@H]1C)C[C@H](O)[C@H]2C(=O)O [AMPHOTERICIN B] | 0.25 µg/mL |  |  |  |  |  |  |  |  |
| CCCCCOc1ccc(-c2cc(-c3ccc(C(=O)N[C@H]4C[C@@H](O)[C@@H](O)NC(=O)[C@@H]5[C@@H](O)[C@@H](C)CN5C(=O)[C@H]([C@H](O)CC(N)=O)NC(=O)[C@H]([C@H](O)[C@@H](O)c5ccc(O)c(OS(=O)(=O)O)c5)NC(=O)[C@@H]5C[C@@H](O)CN5C(=O)[C@H]([C@@H](C)O)NC4=O)cc3)no2)cc1 [MICAFUNGIN] (X1-[Orn(4R-OH,5R-OH)]T[Hyp][hTyr(3S-OH,4S-OH,3'-OSO3H)][Gln(3R-OH)][Pro(3S-OH,4S-Me)]; lactam 1-C) | 0.25 µg/mL | 0.25 µg/mL | 55% | 0.7 | Active | 1.3 | Active | 1.3 | 55% |

Source: ChEMBL document CHEMBL1275536, “Efficacy of single-dose liposomal amphotericin B or micafungin prophylaxis in a neutropenic murine model of invasive pulmonary aspergillosis” (2008)
